Compound activity (PubChem)
HDAC3 inhib: inhibitors of human histone deacetylase 3; O15379; recombinant HDAC3, fluorogenic peptide/trypsin coupled, fluorescence; inhibition, % at 8.3 µM; hit rate 0.15% among 320,000; in the data active means inhibition above about 26%, passing the limit was not always enough; inconclusive means no clear call, values can overlap the other calls
AI-2 QS modul: modulators of Vibrio harveyi AI-2 quorum sensing system. Vibrio harveyi JMH597 AI-2 luminescence/OD600 ratio, 9 h; active compounds read low; strain lacks LuxN and CqsS sensors; 0 = neutral-control median. activity change, % at 7.5 µM. hit rate 0.4% among 300,000; in the data active means activity change below about -75%, passing the limit was not always enough; inconclusive means no clear call, values can overlap the other calls;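 further: luminescence divided by OD600 gain over 9 h not by final OD600 alone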
ATG4B inhibitor: inhibitors of human ATG4B cysteine protease | hit rate 0.51% among 340,000 | inhibition, % at 8.33 µM | ATG4B cleavage of LC3-PLA2, NBD-HPC fluorescence, 1 h | Q9Y4P1; in the data active means inhibition above about 40%
LANA-H2A inh: blocks KSHV LANA binding to histone H2A/H2B | cell-free LANA-H2A/H2B peptide, fluorescence polarization | Q9QR71 | hit rate 0.6% among 320,000 | inhibition, % (no concentration beside the values); in the data active means inhibition mostly above about 10%, no sharp cut-off; inactive means mostly below about 6.7%
HKDC1 inhibitor: inhibitors of human hexokinase HKDC1; inhibition, % at 20 µM; recombinant HKDC1, G6PDH/diaphorase resazurin coupled fluorescence; AID 493160; hit rate 0.16% among 340,000;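 active means inhibition above about 35% when tested at 20 µM, limit read from the data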;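 further: plate controls were DMSO wells with enzyme for no effect and DMSO wells lacking enzyme for full effect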
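Test system: Recombinant HKDC1 (HK5) hexokinase enzyme, produced in-house | Input: HKDC1 at 5 µg/mL | Buffer or medium: Tris pH 8.0 buffer with MgCl2, Tween-20, BSA, BME | Schedule: 90 min reaction incubation at room temperature, dark | Technique: Resazurin-to-resorufin fluorescence via G6PDH and diaphorase coupling, 525/613 nm | Controls: DMSO wells with and without enzyme mix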
A1 inh: inhibitors of the anti-apoptotic protein A1, read as caspase activation. hit rate 0.066% among 330,000. AID 2462. MEF A1-2A-BIM cells, Caspase-Glo 3/7 luminescence, 3 h; percent of clofoctol response, vehicle zero. caspase activation, % (no concentration beside the values);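 active means over half of replicate activation scores above 10%, or exactly half above 10 with the replicate mean above 10; inconclusive means replicate mean below 10 yet half the replicates above 10; inactive means over half of replicates below 10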
Active calls of the source: *; u = inconclusive; x = no result given; + = active, no number. A selection: hits, their analogues and other compounds. The true share with any hit is near 1.8%.

SMILES	HDAC3 inhib	AI-2 QS modul	ATG4B inhibitor	LANA-H2A inh	HKDC1 inhibitor	A1 inh
CSc1nc(O)c(C(c2ccccc2Cl)c2c(O)nc(SC)[nH]c2=O)c(=O)[nH]1	6	8	-1	2	1	-1
O=C(CCN1C(=O)CSc2ccccc21)Nc1ccc(OC(F)(F)F)cc1	7	x	-22	+	-11	0
CCOc1ccc(NC(=O)CCN2C(=O)CSc3ccccc32)cc1	1	x	-31	-361	-7	1
O=C(c1ccccc1)N1CCN(Cc2ccccc2)CC1	2	17	-3	1	-6	1
O=C(Cn1cnc2ccc(Cl)cc2c1=O)NC1CCS(=O)(=O)C1 (stereo not given)	x	x	-4	x	-5	x
CNC(=O)COc1ncnc2sccc12	x	x	-6	x	1	x
CC(C)CN(C(=O)CCNC(=O)c1ccc(Cl)cc1)C1CCS(=O)(=O)C1 (stereo not given)	-1	x	9	1	-9	0
CCn1c2ccccc2c2cc(NC(=O)c3cccc([N+](=O)[O-])c3)ccc21	-2	26	-5	79*	2	0
O=C(CSc1cccc[n+]1[O-])Nc1ccccc1C(F)(F)F	-5	x	1	-3	-6	0
CN(CC(=O)Nc1c(Cl)cccc1Cl)C(=O)c1ccc(NS(=O)(=O)c2ccc3[nH]c(=O)[nH]c3c2)cc1	x	x	-5	x	-5	x
CN(C)c1ccc(/C=N/NC(N)=S)cc1[N+](=O)[O-]	-4	17	-1	25*	-1	1
O=C(CC1CC2CCC1C2)N1CCN(S(=O)(=O)c2ccccc2C(F)(F)F)CC1 (stereo not given)	-6	x	-9	-3	-2	8.6*
Cc1ccc(/C=N/c2sc(Cc3ccccc3)c(C)c2C(N)=O)o1	13	7	20	2	-6	0
Cc1cc(SCC(=O)N2CCN(C(=O)c3ccco3)CC2)c(C)cc1Br	1	x	-2	45*	-5	2
CC(C)(C)OC(=O)C[C@@H]1C/C=C\C[C@H](CC(=O)N[C@H](CO)Cc2ccccc2)C(=O)N[C@H](Cc2ccccc2)COC1=O	2	x	-15	-2	-2	0
Cc1ccc(N(CCC(=O)N2CCOCC2)S(=O)(=O)c2ccccc2)cc1	-3	x	-3	2	-2	1
CCCn1c(C)cc(C(=O)COC(=O)c2ccc[nH]c2=O)c1C	3	24	8	-1	1	0
CCOc1ccccc1NC(=O)CN1CCC(NC(=O)c2ccccc2)CC1	7	7	4	1	-4	3
CC(=O)c1ccccc1NC(=O)CN1C(=O)NC2(CCCCCCC2)C1=O	x	x	-7	x	1	x
O=C(CCc1ccccc1)NNC(=S)NC(=O)c1ccccc1	-1	-309*	-4	3	-4	-1
CS(=O)(=O)C1=NSC2=NC(=O)/C(=C\c3ccc(OS(=O)(=O)c4ccccc4)cc3)C(=N)N21	7	20	16	-1	10	-8
COC(=O)Cn1c(C)nc(=O)c(-c2ccccc2)c1C	-3	14	6	15*	-7	0
O=C(NO)c1ccc(OC(F)F)cc1	73*	7	0	6	0	0
CCC(C)[C@H](NC(=O)NCCC1=CCCCC1)C(=O)O (stereo not given in full)	-12	15	-2	35*	-2	1
CC/C(=N\NC(=O)c1cccnc1)c1ccc2c(c1)OCCO2	-4	17	5	8	3	0
SMILES	HDAC3 inhib	AI-2 QS modul	ATG4B inhibitor	LANA-H2A inh	HKDC1 inhibitor	A1 inh
O=C(CCNC(=O)N1CC(=O)Nc2ccccc21)Nc1cccc(Cl)c1	1	4	-3	15*	-5	0
O=C(CSc1ccc(-c2cccnc2)nn1)Nc1ccc(F)cc1	1	-8	1	-13	3	1
Cc1ccc(NC(=O)CN2C(=O)NC3(CCc4ccccc43)C2=O)cc1 (stereo not given)	-4	-90*	-5	4	-6	1
C/C(=N\N=C(/N)SC1CC(=O)N(c2ccccc2)C1=O)c1cccs1 (stereo not given)	6	-24	-1	2	0	0
Cc1cc(C)cc(NC(=S)NC(=O)Cc2ccccc2)c1	2	13	9	-3	1	1
O=C(CC1S/C(=N/N=C/c2cccs2)NC1=O)Nc1ccc(Cl)cc1 (stereo not given)	x	12	22	x	-9	0
C[C@H](CO)N1C[C@H](C)[C@@H](CN(C)C(=O)Nc2ccc3c(c2)OCO3)Oc2ccc(NC(=O)C3CCCCC3)cc2C1=O	-1	x	0	-5	0	-1
O=C(NNC(=S)NC(=O)c1ccccc1)c1ccc([N+](=O)[O-])cc1	0	u	3	10	-12	-2
C[C@@H]1CN([C@H](C)CO)C(=O)c2cccc(NC(=O)NC3CCCCC3)c2O[C@@H]1CN(C)C(=O)Nc1ccc(C(F)(F)F)cc1	28*	x	-10	0	0	-1
CC1(C)CNC(=O)CC(C)(C)N1	0	0	-4	43*	-12	1
Cc1ccc(NC(=O)CSc2nc3ccc(Nc4nc(N5CCOCC5)nc(N5CCOCC5)n4)cc3s2)cc1	3	15	-5	8	3	10*
COCC(C)n1c(=O)sc2ccccc2c1=O (stereo not given)	0	2	3	-2	-8	0
CC1C(=O)c2ccccc2CC1C(=O)O (stereo not given)	x	x	-3	x	-3	x
COc1ccc(C)c2sc(NC(=O)CCS(=O)(=O)c3ccccc3)nc12	-7	15	-17	103*	3	0
CCCCN(C(=O)CC1CCCCC1)c1c(N)n(CC(C)C)c(=O)[nH]c1=O	4	x	-9	71*	0	-1
O=C(C1CC12CCCC2)N1CCC(CO)(Cc2ccccc2Cl)CC1 (stereo not given)	-10	14	14	19*	-1	0
CCOc1ccc(S(=O)(=O)N2CCOCC2)cc1NC(=O)CN1C(=O)NC2(CCCCC2)C1=O	-2	x	-2	24*	0	0
O=C(C1CCN(S(=O)(=O)c2ccc(Br)s2)CC1)N1CCc2ccccc21	3	6	41*	3	1	0
CCN(C(=O)CN1CCN(c2ccccc2F)CC1)c1c(N)n(Cc2ccccc2)c(=O)[nH]c1=O	-1	7	-5	-3	-9	0
CCN(CC(=O)Nc1c(F)cccc1F)C(=O)/C=C/c1ccc(OCC#N)c(OC)c1	-1	23	2	-1	-4	0
C[C@@H](NC(=O)c1nc[nH]c1C(=O)N[C@@H](CCCCNC(=O)OC(C)(C)C)C(=O)OC(C)(C)C)c1ccccc1	34*	12	3	7	6	1
Cc1cccc(CC2CC(=O)N(c3ccc(C)cc3Br)C2=O)c1 (stereo not given)	-2	-2	-1	26*	-5	1
